This note sets out measurements from ChEMBL document CHEMBL1130251, “Enzymatic properties of the unnatural beta-L-enantiomers of 2',3'-dideoxyadenosine and 2',3'-didehydro-2',3'-dideoxyadenosine” (J Med Chem, 1997).

One series has as its target T1, Adenosine deaminase (Bos taurus, UniProt P56658).
T1 sequence (P56658 whole entry): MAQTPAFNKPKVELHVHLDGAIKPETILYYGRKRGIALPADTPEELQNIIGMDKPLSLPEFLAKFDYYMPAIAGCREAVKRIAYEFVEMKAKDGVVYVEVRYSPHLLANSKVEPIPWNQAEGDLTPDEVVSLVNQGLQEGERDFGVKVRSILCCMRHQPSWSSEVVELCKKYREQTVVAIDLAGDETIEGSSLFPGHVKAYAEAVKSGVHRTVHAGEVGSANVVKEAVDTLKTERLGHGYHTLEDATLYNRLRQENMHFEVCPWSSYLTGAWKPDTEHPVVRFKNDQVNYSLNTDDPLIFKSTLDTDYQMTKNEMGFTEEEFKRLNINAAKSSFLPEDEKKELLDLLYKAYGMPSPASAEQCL
Briefly: inhibitory activity against Adenosine deaminase. In a few lines: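 Adenosine deaminase (calf intestinal mucosa, type VIII) at 37 °C in 50 mM phosphate pH 7.5. Substrate tests used 20–80 μM nucleoside and 0.01–1 unit enzyme, with HPLC product analysis. Inhibition was read by UV spectrometry with adenosine 20–100 μM. Ki was taken from Lineweaver–Burk plots assuming competitive inhibition.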

Series [1] in a line: Half life of the compound. The series is classed as ADME. The method, boiled down: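 Deamination by calf intestinal mucosa adenosine deaminase (type VIII) at 37 °C in 50 mM phosphate buffer pH 7.5. Substrate 20–80 μM with 0.01–1 unit of enzyme depending on substrate. Conversion followed over time by HPLC on C-18 with a phosphate pH 6 / acetonitrile gradient, which also confirmed the deaminated nucleoside as sole product.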

By Ki is commonly meant the dissociation constant of the complex between target and ligand, obtained from inhibition or displacement. Read a low Ki as a stronger hold on the target. On to `Nc1ncnc2c1ncn2[C@H]1CC[C@@H](CO)O1`, for which the Ki on Adenosine deaminase was determined as 120 µM.

The term half-life denotes the time needed for the level to fall by half in the phase considered. Higher therefore signals slow loss. Molecule `Nc1ncnc2c1ncn2[C@H]1C=C[C@@H](CO)O1` gave a half-life in series [1] of 74.4 h.
